Bioassay records (PubChem BioAssay)
CaV13 ICDI inh = Primary screen for inhibitors of IQ motif and Ca2+-dependent inactivation inhibitor domain binding in CACNA1D, Förster resonance energy transfer in living cells, … | inhibition, % at 12.3 µM | HEK cells, CFP/YFP FRET ICDI-IQ, plate reader, 10 min; percent FRET-ratio fall versus neutral wells | 340,000 compounds, 0.098% hits;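 active means mean replicate inhibition of at least 30% and at least 1% of replicates passing that level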
Xi reactivation = X-chromosome reactivation activator; activation, % at 7.58 µM; XiGFP mouse fibroblasts, % GFP-positive cells imaging, 3 d; cells co-treated with 5-aza-dC sensitizer; scaled so ellipticine positive control = 100%; 360,000 compounds, 0.055% hits; AID 743238;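 active means mean normalized replicate activation at least 10% and every replicate at or above 10%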
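System: XiGFP fibroblasts, SV40-immortalized. Medium: DMEM plus 5-aza-dC sensitizer. Doses: single point. Timing: 3 d treatment, 15 min room-temperature fixation. Control set: ellipticine 6 µM.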
NPR1 activator = GC-A (human) enzyme activation; HEK293 GC-A cells, cGMP TR-FRET, EC30 ANP; 0% at EC30 ANP, 100% saturating ANP; P16066; activation, % at 10 µM; 370,000 compounds, 0.14% hits; in the data active means activation above about 40%
Vif inh = inhibitors of HIV Vif | inhibition, % at 7.49 µM | 340,000 compounds, 0.35% hits | HEK293T cells, Vif self-association by quenched fluorescence, imaging, 24 h | AID 602346; in the data active means inhibition above about 50%, passing the limit was not always enough
GC-B act = GC-B (human) receptor activation; HEK293-GC-B cells, CNP EC30, cGMP TR-FRET; 0% at EC30 CNP, 100% saturating CNP; 370,000 compounds, 0.11% hits; activation, % at 10 µM; P20594;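 active means activation at 10 µM reaching about 35% in either raw or pattern-adjusted values, limit read from the data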
N-glyco inh = blocks N-linked glycosylation in D54 reporter cells | reporter increase, % at 12.5 µM | D54 ERlucT glycosylation luciferase reporter, 24 h; percent of 100 nM tunicamycin response | 360,000 compounds, 0.23% hits;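 active means mean luciferase reporter signal, scaled so untreated is 0 and the glycosylation-blocking control 100, at or above a set limit in every replicate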;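 further: luciferase carries N-glycosylation sites so blocking glycosylation raises the light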
Each line names hits and unclear results; the compound was inactive in the other large screens. A selection: hits, their analogues and other compounds. The true share with any hit is near 0.7%.

Cc1ccc(NC(=O)Cn2c(O)c(N=NC(N)=S)c3ccccc32)cc1	Vif inh 66
CCOC(=O)C1=C(O)/C(=C/c2cn(CC(=O)NCC3CCCO3)c3ccccc23)SC1=Nc1ccc(C)cc1 (stereo not drawn)	Vif inh 94 (no result: CaV13 ICDI inh, Xi reactivation, NPR1 activator, GC-B act)
CN(C)C(=O)C[C@H]1CC[C@@H]2[C@H](COC[C@@H](O)CN2C(=O)c2ccncc2)O1	none (no result: CaV13 ICDI inh, NPR1 activator, Vif inh, GC-B act, N-glyco inh)
C[C@@H]1CN([C@H](C)CO)C(=O)c2cc(NS(=O)(=O)c3cccs3)ccc2O[C@@H](C)CCCCO[C@@H]1CN(C)S(C)(=O)=O	none (no result: CaV13 ICDI inh, NPR1 activator, Vif inh, GC-B act, N-glyco inh)
Cn1c(=S)c2[nH]c(SCCC(C)(C)C)nc2n(C)c1=O	NPR1 activator 44, GC-B act 50
NC(=O)c1cc2ccc(O)cc2oc1=NCc1ccccc1	CaV13 ICDI inh 33.5 (no result: Xi reactivation)
COc1ccc2cc(C(N)=O)c(=Nc3ccccc3)oc2c1	none
Oc1ccc(Br)cc1C=Nc1ccc2c3c(cccc13)CC2	Xi reactivation 104.7
O=C(CN1CCOCC1)N1CC2(C1)[C@H](c1ccccc1)[C@H](CO)N2Cc1ccc(F)cc1	none (no result: CaV13 ICDI inh, NPR1 activator, Vif inh, GC-B act, N-glyco inh)
Cc1nnc2ccc(-c3ccc(NS(=O)(=O)c4ccccc4F)cc3)nn12	none
O=C1OCCC1Sc1nnc(-c2ccc(Br)cc2)o1 (stereo not drawn)	NPR1 activator 66.0 (no result: Xi reactivation)
CN(C)C=Nc1ncc2c3ccccc3n(Cc3ccccc3)c2c1C#N	NPR1 activator 45.7, GC-B act 35.4 (no result: Xi reactivation, Vif inh)
CC(=O)Nc1cc2c3c(cccc3c1)-c1ccccc1-2	Xi reactivation 100 (no result: Vif inh)
C[C@@H]1CN([C@@H](C)CO)C(=O)c2cc(NS(C)(=O)=O)ccc2O[C@H]1CN(C)S(=O)(=O)c1ccc(Cl)cc1	none (no result: CaV13 ICDI inh, NPR1 activator, Vif inh, GC-B act, N-glyco inh)
COCC(=O)N1CC2(C1)[C@H](c1ccc(-c3ccccc3)cc1)[C@@H](CO)N2C(=O)COC	none (no result: CaV13 ICDI inh, NPR1 activator, Vif inh, GC-B act, N-glyco inh)
COc1ccc(OC)c(N(CC(=O)Nc2ccc(NC(C)=O)cc2)S(C)(=O)=O)c1	none (no result: Xi reactivation)
CCOC(=O)/C(=C\c1cccnc1)C(=O)c1cc(C(C)=O)c(Nc2ccccc2)s1	none (no result: CaV13 ICDI inh, Xi reactivation, NPR1 activator, GC-B act)
COc1cccc(CNC(=O)[C@H]2[C@H](CO)[C@H]3Cn4c(cccc4=O)[C@@H]2N3C(=O)C2CCC2)c1	none (no result: CaV13 ICDI inh, NPR1 activator, Vif inh, GC-B act, N-glyco inh)
CCOc1ccc2nc(NS(=O)(=O)c3ccc(NC(C)=O)cc3)sc2c1	none (no result: Xi reactivation)
CCOc1ccc(/C=C(\C#N)C(=O)Nc2cccnc2)cc1	none
CC1CCCCC1NC(=O)CO/N=C/c1ccccc1OC(F)F (stereo not drawn)	Vif inh 91
CCc1cc(=O)[nH]c(-n2[nH]c(-c3ccccc3)cc2=O)n1	none
Cc1c(N=C2N=C(NC(=O)Nc3ccc(Cl)cc3)c3ccccc32)c(=O)n(-c2ccccc2)n1C	NPR1 activator 76
NC(=O)CCCn1c(C(=O)c2cc(Cl)c(N)c(Cl)c2)c2ccc([N+](=O)[O-])cc2[n+]1[O-]	GC-B act 58.4
CCCNC(=O)N(C)C[C@@H]1Oc2ncc(C3=CCCCC3)cc2C(=O)N([C@@H](C)CO)C[C@H]1C	none (no result: CaV13 ICDI inh, NPR1 activator, Vif inh, GC-B act, N-glyco inh)
Cc1nn(Cc2ccccc2)c(Cl)c1/C=N/NC(=O)c1cccnc1	none
C=C(NC(=O)C(=C)NC(=O)c1csc(C2=NC3c4csc(n4)C4NC(=O)c5csc(n5)C(C(C)(O)C(C)O)NC(=O)C5CSC(=N5)/C(=C/C)NC(=O)C(C(C)O)NC(=O)c5csc(n5)C3(CC2)NC(=O)C(C)NC(=O)C(=C)NC(=O)C(=C)NC(=O)C(C(C)C)NC2C=Cc3c(C(C)O)cc(nc3C2O)C(=O)OC4C)n1)C(N)=O (stereo not drawn)	Vif inh 176
CCOc1ccc2nc(NS(=O)(=O)Cc3ccccc3)sc2c1	Vif inh 106 (no result: Xi reactivation)
COc1ccc(NC(=O)N(C)C[C@H]2Oc3c(NC(=O)CCCCCC(=O)Nc4ccccc4N)cccc3C(=O)N([C@@H](C)CO)C[C@H]2C)cc1	none (no result: CaV13 ICDI inh, NPR1 activator, Vif inh, GC-B act, N-glyco inh)
Cc1cccn2c(=O)c(/C=C(\C#N)C(=O)NC3CCS(=O)(=O)C3)c(N3CCC(C(N)=O)CC3)nc12 (stereo not drawn)	CaV13 ICDI inh active
O=c1cc(-c2ccccc2)[nH]n1-c1nc2ccccc2[nH]1	N-glyco inh 41 (no result: Xi reactivation)
CC(=O)c1cccc(-c2ccnc3c2CC(C(=O)NCc2ccco2)O3)c1 (stereo not drawn)	Vif inh 54.2, N-glyco inh 31.7
CCCC#Cc1ccc2c(c1)O[C@H](CN(C)C(=O)c1ccccc1)[C@@H](C)CN([C@H](C)CO)S2(=O)=O	none (no result: CaV13 ICDI inh, NPR1 activator, Vif inh, GC-B act, N-glyco inh)
Cc1nnc2ccc(-c3ccc(NS(=O)(=O)c4ccc(F)cc4F)cc3)nn12	Vif inh 70.9
